Rows were chosen to be rich in hits. Some 0.7% of all compounds tested hit in one or more screens of this group.
CaV13 FRET inh – Disruptors of the CACNA1D IQ motif to Ca2+-dependent inactivation inhibitor domain association, primary screening, Förster resonance energy transfer in intact living …. HEK cells, CFP/YFP FRET ICDI-IQ, plate reader, 10 min; percent FRET-ratio fall versus neutral wells. inhibition, % at 12.3 µM. 340,000 compounds, 0.098% hits;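 active = mean replicate inhibition of at least 30% and at least 1% of replicates passing that level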;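 also: 0% = median of the neutral control wells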
RAD52 inh – RAD52 (human) annealing inhibition | P43351 | 360,000 compounds, 0.46% hits | inhibition, % at 18.7 µM | recombinant RAD52 DNA annealing, FRET fluorescence;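 active = every replicate showing at least 50% inhibition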
FN deposition inh – fibronectin deposition inhibition. AH1F fibroblasts, Alexa488-fibronectin deposition fluorescence, overnight. inhibition, % at 12.6 µM. 350,000 compounds, 0.086% hits;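 active = mean inhibition across replicates of 30% or more, regardless of how many single replicates reach that level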;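 also: positive control wells lacked labelled fibronectin entirely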
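Assay system: AH1F fibroblasts / Quantity: 10000 cells per well / Medium: DMEM plus 2% serum, read in PBS / Reagent: labelled fibronectin 24 nM / Dosing: single dose, pinned / Times: 1 h cell attachment, overnight exposure to compound and label / Signal: fluorescence, ex 485 nm, em 525 nm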
RAD54 branch – RAD54 (human) branch migration inhibition. RAD54 Holliday junction branch migration, FAM/BHQ fluorescence. inhibition, % at 10.4 µM. 360,000 compounds, 0.14% hits. AID 602329;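 active = mean normalized replicate activity at least 40 and at least half of replicates scoring 40 or more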;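 also: 0% = median of neutral control wells and 100% = median of positive control wells; inhibitors cause a drop in the FAM fluorescence signal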
N-glyco inh – blocks N-linked glycosylation in D54 reporter cells. D54 ERlucT glycosylation luciferase reporter, 24 h; percent of 100 nM tunicamycin response. reporter increase, % at 12.5 µM. 360,000 compounds, 0.23% hits;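 active = mean luciferase reporter signal, scaled so untreated is 0 and the glycosylation-blocking control 100, at or above a set limit in every replicate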;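 also: luciferase carries N-glycosylation sites so blocking glycosylation raises the light; 0% = median of neutral control wells and 100% = median of 100 nM tunicamycin wells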
Active calls of the source: *; ? = inconclusive; . = no result shown.

SMILES | CaV13 FRET inh | RAD52 inh | FN deposition inh | RAD54 branch | N-glyco inh
CN1c2ccc(-c3ccccc3)cc2[C@@H]2[C@@H](CCN2C(=O)Nc2ccccc2F)[C@@H]1CO | . | 31 | -23 | -1 | .
Oc1ccc(Nc2nc3ccccc3nc2Nc2ccc(O)cc2)cc1 | . | . | . | -1 | 50*
C[C@H](CO)N1C[C@H](C)[C@@H](CN(C)Cc2ccc3c(c2)OCO3)OCCCC[C@H](C)Oc2ccc(NC(=O)Nc3ccc(F)cc3)cc2C1=O | . | -1 | . | -6 | .
C[C@H]1CCCCO[C@H](CN(C)Cc2ccncc2)[C@@H](C)CN([C@@H](C)CO)C(=O)c2cc(NC(=O)c3ccncc3)ccc2O1 | . | 1 | 0 | -8 | .
CC1CCN(Cc2ccc(NC(=O)CC3Oc4ccccc4NC3=O)cc2)CC1 (stereo not drawn) | 52* | -12 | 2 | 6 | -4
COCC(=O)Nc1ccc2c(c1)C(=O)N(C)C[C@H](OC)[C@H](C)CN(Cc1ccccc1)[C@@H](C)CO2 | . | 3 | -19 | 3 | .
COC(=O)C1=CN(Cc2ccc(OC)c(OC)c2)C=C(C(=O)OC)C1c1cccc(F)c1 | 79* | 2 | 1 | 2 | -5
C[C@H](CO)N1C[C@H](C)[C@H](CN(C)Cc2ccc(C(=O)O)cc2)Oc2ccc(NC(=O)C3CCCCC3)cc2CC1=O | . | 6 | . | -13 | .
CC(C)CC#Cc1cnc2c(c1)C(=O)N([C@H](C)CO)C[C@@H](C)[C@@H](CN(C)C(=O)Cc1cccnc1)O2 | . | -4 | -8 | 1 | .
Cc1cc(N2CCN(c3ccc(C(F)(F)F)cc3[N+](=O)[O-])CC2)c2ccccc2n1 | -23 | 11 | -1 | 6 | -3
CCOC(=O)c1cc([N+](=O)[O-])cc([N+](=O)[O-])c1Sc1ncnc2nc[nH]c12 | -6 | -11 | 2 | . | 99*
COc1cccc(NC(=O)Nc2ccc3c(c2)C(=O)N(C)[C@H]2CC[C@H](CC(=O)O)O[C@@H]2CO3)c1 | . | . | -2 | -9 | .
Cc1noc(C)c1S(=O)(=O)Nc1ccc2c(c1)C(=O)N([C@@H](C)CO)C[C@H](C)[C@@H](CN(C)S(=O)(=O)c1ccc(F)cc1)OCCCC[C@H](C)O2 | . | 75* | . | -5 | .
C[C@@H]1CN([C@@H](C)CO)S(=O)(=O)c2ccc(C3=CCCC3)cc2O[C@H]1CN(C)C(=O)C1CC1 | . | . | -9 | . | .
CCOc1ccccc1NC(=O)c1c(NC(=O)CCC(=O)O)sc2c1CCCCC2 | -9 | -72 | 33* | . | -2
C#CC[N+](C)(C)CCCCCCCCCCCC | -6 | 33 | 11 | . | 144*
COCC(=O)N(C)C[C@H]1Oc2ncc(-c3ccc(C#N)cc3)cc2C(=O)N([C@@H](C)CO)C[C@H]1C | . | 3 | -2 | 5 | .
COc1ccc(C(=O)c2c(N)sc3c2CCN(C)C3)cc1 | -5 | -68 | 2 | -22 | -2
COc1cccc(C2=NOC(C(=O)NCc3ccccc3)C2)c1 (stereo not drawn) | -4 | . | 6 | -1 | ?
O=C(C[C@H]1C=C[C@H](NC(=O)c2ccncc2)[C@H](CO)O1)NCCc1ccncc1 | . | -10 | -13 | -10 | .
COc1ccc(NC(=O)Nc2ccc3c(c2)C(=O)N([C@H](C)CO)C[C@@H](C)[C@@H](CN(C)Cc2ccccc2)OCCCC[C@H](C)O3)cc1 | . | 51* | -12 | 0 | .
O=C(NCCO)c1cc2c([nH]c3ccccc32)c(-c2ccccc2)n1 | -3 | -8 | . | -18 | 6
CN(C)CCCNC(=O)C[C@H]1C[C@H](C(=O)N2CCCCC2)[C@@]2(CCc3ccccc3)c3[nH]c4cc(-c5ccco5)ccc4c3CCN2C1=O | -8 | 75* | 20 | -9 | -7
COc1ccc(C(=O)/C=C2/C(=O)Nc3ccccc32)c(OC)c1 | -18 | -3 | 1 | . | 33*
Cc1cc(NCCCCCCCNc2cc(C)nc3cc([N+](=O)[O-])ccc23)c2ccc([N+](=O)[O-])cc2n1 | -19 | 77* | -2 | . | -19
COc1ccc(-c2ccc(C3[C@@H]4CN(Cc5cc(OC)cc(OC)c5)C[C@H]3N4)cc2)cc1 (stereo partly drawn) | . | 66* | 17 | . | .
CSc1nc(C)c2c(n1)N(c1ccc(F)cc1)CC2 | . | . | . | . | -2
C[C@@H]1CN([C@@H](C)CO)C(=O)Cc2cc(NC(=O)CCCN(C)C)ccc2O[C@H]1CN(C)Cc1ccc(C(=O)Nc2ccccc2N)cc1 | . | 83* | . | . | .
C[C@H]1CN([C@@H](C)CO)C(=O)CCCn2cc(nn2)CO[C@@H]1CN(C)Cc1ccncc1 | . | -1 | -5 | -1 | .

From PubChem
